Measurements: ChEMBL document CHEMBL1821614, “Synthesis and biological evaluation of novel Mannich bases of 2-arylimidazo[2,1-b]benzothiazoles as potential anti-cancer agents” (Eur J Med Chem, 2011)
Calls of active or inactive are those of the source. No cut-off for these calls is given here.

What was measured:
[1] = Cytotoxicity against human HEK cells after 24 hrs by MTT assay; assay type: cell-based; conditions: HEK293, 24 h
HeLa [2] = test: Selectivity ratio of IC50 for human HEK cells to IC50 for human HeLa cells
Procedure, shortened: (§1)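 Selectivity index was calculated as the MTT IC50 in normal HEK cells divided by the IC50 in the given cancer line.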

HepG2 [3] = test: Induction of cell cycle arrest in human HepG2 assessed as accumulation at G0/G1-phase at 4 uM after 24 hrs by propidium iodide staining based FACS analysis; assay type: functional
Procedure, shortened: (§2)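 HepG2 cells were seeded at 5 × 10^5 per 60 mm dish and grown 24 h. Compound was added at 4 µM for a further 24 h. Cells were harvested with trypsin-EDTA, fixed in ice-cold 70% ethanol 30 min at 4 °C and treated with RNase A 30 min at 37 °C. They were stained with propidium iodide/citrate/Triton X-100 solution and phase distribution was read by flow cytometry.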

MCF7 [4] = test: Cytotoxicity against human MCF7 cells after 24 hrs by MTT assay; assay type: functional, cell-based; conditions: MCF7, 24 h
Procedure, shortened: (§3)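 Cells were grown in DMEM with 10% FCS, penicillin and streptomycin at 37 °C under 5% CO2. They were seeded at 10,000 cells/well, left overnight, then treated 24 h. Medium was replaced with fresh medium, MTT was added and plates were held 2 h at 37 °C. Absorbance was read at 570 nm. Single-point runs used 4 µM. Data come from three independent experiments as mean ± S.D.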

HepG2 [5] = test: Cytotoxicity against human HepG2 cells after 24 hrs by MTT assay; assay type: functional, cell-based; conditions: HepG2, 24 h; procedure, shortened: as §3
HepG2 [6] = test: Cytotoxicity against human HepG2 cells at 4 uM after 24 hrs by MTT assay; assay type: functional, cell-based; procedure, shortened: as §3
MCF7 [7] = test: Selectivity ratio of IC50 for human HEK cells to IC50 for human MCF7 cells; procedure, shortened: as §1
HeLa [8] = test: Cytotoxicity against human HeLa cells at 4 uM after 24 hrs by MTT assay; assay type: functional, cell-based; procedure, shortened: as §3
HeLa [9] = test: Cytotoxicity against human HeLa cells after 24 hrs by MTT assay; assay type: functional, cell-based; procedure, shortened: as §3
HepG2 [10] = test: Induction of cell cycle arrest in human HepG2 assessed as accumulation at S-phase at 4 uM after 24 hrs by propidium iodide staining based FACS analysis; assay type: functional; procedure, shortened: as §2
MCF7 [11] = test: Cytotoxicity against human MCF7 cells at 4 uM after 24 hrs by MTT assay; assay type: functional, cell-based; procedure, shortened: as §3
HepG2 [12] = test: Induction of cell cycle arrest in human HepG2 assessed as accumulation at G2/M-phase at 4 uM after 24 hrs by propidium iodide staining based FACS analysis; assay type: functional; procedure, shortened: as §2
HepG2 [13] = test: Selectivity ratio of IC50 for human HEK cells to IC50 for human HepG2 cells; procedure, shortened: as §1
HepG2 [14] = test: Induction of apoptosis in human HepG2 cells assessed as caspase3 activation at 4 uM by fluorimetric analysis; assay type: functional, cell-based
Procedure, shortened: (§4)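 HepG2 cells were treated with compound at 4 µM, with an untreated control. Lysates were mixed with 2× reaction buffer containing DTT, caspase-3 substrate was added and the mix was incubated 1 h at 37 °C. Fluorescence was read at ex 400/em 505 nm and expressed as activity relative to the untreated control.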

HepG2 [15] = test: Induction of cell cycle arrest at G2/M phase in human HepG2 cells assessed as down regulation of cyclin B1 at 4 uM after 24 hrs by Western blot analysis
HepG2 [16] = test: Down regulation of […] protein in human HepG2 cells at 4 uM after 24 hrs by Western blot analysis; assay type: functional, cell-based
Procedure, shortened: (§5)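 HepG2 cells exposed 24 h to compounds at 4 µM, with an untreated control and a YM-201627 reference. Lysates were resolved at 50 µg protein per lane on 12% SDS-PAGE and transferred to PVDF. Membranes were blocked 2 h at RT in TBST with 5% blocking powder, probed with primary antibody at 4 °C overnight and then HRP secondary (1:2000) 1 h at RT. Detection by chemiluminescence, with β-actin as loading control.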

HepG2 [17] = test: Induction of apoptosis in human HepG2 cells assessed as caspase3 activation at 4 uM by fluorimetric analysis relative to control; assay type: functional; procedure, shortened: as §4
HepG2 [18] = test: Down regulation of PKCalpha protein in human HepG2 cells at 4 uM after 24 hrs by Western blot analysis; assay type: functional, cell-based; procedure, shortened: as §5
HepG2 [19] = test: Down regulation of phosphorylated JNK protein in human HepG2 cells at 4 uM after 24 hrs by Western blot analysis; assay type: functional, cell-based; procedure, shortened: as §5
HepG2 [20] = test: Antiproliferative activity against human HepG2 cells assessed as down regulation of NF-kappaB protein at 4 uM after 24 hrs by Western blot analysis; assay type: functional, cell-based; procedure, shortened: as §5
HepG2 [21] = test: Upregulation of Chk2 protein in human HepG2 cells at 4 uM after 24 hrs by Western blot analysis; assay type: functional, cell-based; procedure, shortened: as §5
HepG2 [22] = test: Down regulation of c-jun protein in human HepG2 cells at 4 uM after 24 hrs by Western blot analysis; assay type: functional, cell-based; procedure, shortened: as §5
HepG2 [23] = test: Down regulation of p38 MPAK protein in human HepG2 cells at 4 uM after 24 hrs by Western blot analysis; assay type: functional, cell-based; procedure, shortened: as §5

| SMILES | IC50 [1] [µM] | Ratio IC50 (HeLa [2]) | Activity (HepG2 [3]) [%] | IC50 (MCF7 [4]) [µM] | IC50 (HepG2 [5]) [µM] | Activity (HepG2 [6]) | Ratio IC50 (MCF7 [7]) | Activity (HeLa [8]) | IC50 (HeLa [9]) [µM] | Activity (HepG2 [10]) [%] | Activity (MCF7 [11]) | Activity (HepG2 [12]) [%] | Ratio IC50 (HepG2 [13]) | other results |
| --- | --- | --- | --- | --- | --- | --- | --- | --- | --- | --- | --- | --- | --- | --- |
| Cc1ccc2c(c1)sc1nc(-c3ccccc3)c(CN3CCCC3)n12 | 17.5 | 2.163 | 73.97 | 3.8 | 3.6 | Active | 4.6 | Active | 8.09 | 7.13 | Active | 18.95 | 4.86 |  |
| CCOc1ccc2c(c1)sc1nc(-c3ccccc3)c(CN3CCCC3)n12 | 18.8 |  | 60.12 | 3.76 | 3.76 | Active |  | Active | 4.3 | 12.64 | Active | 27.23 | 5 |  |
| c1ccc(-c2nc3sc4ccccc4n3c2CN2CCCC2)cc1 | 18.5 | 3.98 | 60.2 | 3.87 | 3.01 | Active | 4.78 | Active | 4.65 | 10.52 | Active | 29.27 | 6.15 |  |
| Clc1ccc(-c2nc3sc4ccccc4n3c2CN2CCCC2)cc1 | 21.2 | 4.89 | 81.75 | 4.07 | 3.46 | Active | 5.2 | Active | 4.33 | 4.58 | Active | 13.66 | 6.12 |  |
| CCOc1ccc2c(c1)sc1nc(-c3ccccc3)c(CN3CCN(c4ccccn4)CC3)n12 | 16 | 3.67 | 55.24 | 4.45 | 2.84 | Active | 3.59 | Active | 4.36 | 13.42 | Active | 31.33 | 5.63 | Activity (HepG2 [14]): Active; Activity (HepG2 [15]): Active; Activity (HepG2 [16]): Active; fold change (FC) (HepG2 [17]): 2; Activity (HepG2 [18]): Active; Activity (HepG2 [19]): Active; Activity (HepG2 [20]): Active; Activity (HepG2 [21]): Active; Activity (HepG2 [22]): Active; Activity (HepG2 [23]): Active |
| CCOc1ccc2c(c1)sc1nc(-c3ccccc3)c(CN3CCOCC3)n12 | 21 | 3.57 | 73.54 | 4.2 | 3.52 | Active | 5 | Active | 5.89 | 5.99 | Active | 20.46 | 5.97 |  |
| Cc1ccc2c(c1)sc1nc(-c3ccccc3)c(CN3CCOCC3)n12 | 19 | 2.5 | 70.89 | 3.8 | 3.29 | Active | 5 | Active | 7.59 | 8.2 | Active | 20.9 | 5.78 |  |
| CCN(CC)CCOc1cccc(-c2cn3c(n2)sc2ccccc23)c1.Cl.Cl | 17.5 | 4.069 | 64.19 | 3.59 | 2.02 | Active | 4.87 | Active | 4.3 | 13.37 | Active | 22.43 | 8.663 |  |
